{
  "source": "ChEMBL document CHEMBL3425469",
  "about": "“Discovery of imidazo[2,1-b]thiazole HCV NS4B inhibitors exhibiting synergistic effect with other direct-acting antiviral agents” (J Med Chem, 2015)",
  "key": {"Hepatitis C virus [1]": {"test_system": "Hepatitis C virus", "assay": "Antiviral activity against Hepatitis C virus genotype 1b harboring Y93H NS5A mutation transfected in human HuH7 cells after 72 hrs by luciferase assay", "assay_type": "functional, cell-based, Hepacivirus hominis", "settings": "Huh-7, 72 h", "in_short": "(§1)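 Huh-7 cells were transiently electroporated with genotype 1b replicon RNA carrying the specified mutation and plated at 10000 cells/well. Compounds were added at 0.5% DMSO final for 72 h at 37°C. Read-out was Bright-Glo luciferase. EC50 is the mean of two independent runs within 2-fold of each other. A reference drug EC50 was measured alongside each mutant replicon to validate it.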"}, "Hepatitis C virus [2]": {"test_system": "Hepatitis C virus", "assay": "Antiviral activity against Hepatitis C virus genotype 1b Con 1 infected in human HuH7 cells at 160 nM after 72 hrs by luciferase assay in presence of 5 uM clemizole", "assay_type": "functional, Hepacivirus hominis, Huh-7", "in_short": "(§2)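 Stable Con1 GT1b bicistronic luciferase replicon in Huh-7 cells, 8000 cells/well. Test compound and a marketed DAA or clemizole added alone or together at varied concentrations, 0.5% DMSO final. 72 h at 37°C, then luciferase read with Bright-Glo. Inhibition expressed as % of untreated control, with cytotoxicity run in parallel. CI and DRI derived by the Chou–Talalay median-effect method.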"}, "Hepatitis C virus [3]": {"test_system": "Hepatitis C virus", "assay": "Antiviral activity against Hepatitis C virus genotype 1b Con 1 infected in human HuH7 cells at 80 nM after 72 hrs by luciferase assay in presence of 180 nM sofobuvir", "assay_type": "functional, Hepacivirus hominis, Huh-7", "in_short": "(§3)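 Huh-7 cells stably carrying a GT1b Con1 bicistronic luciferase replicon, seeded at 8000 cells/well. The test compound and the partner DAA are dosed orthogonally at various concentrations, final 0.5% DMSO, then incubated 72 h at 37°C. Bright-Glo luciferase read-out gives replicon inhibition as % of untreated control. Cytotoxicity is checked in parallel by CellTiter-Fluor. CI and DRI are derived by the Chou–Talalay median-effect method.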"}, "Hepatitis C virus [4]": {"test_system": "Hepatitis C virus", "assay": "Antiviral activity against Hepatitis C virus genotype 1b Con 1 infected in human HuH7 cells at 80 nM after 72 hrs by luciferase assay in presence of 0.16 nM daclatasvir", "assay_type": "functional, Hepacivirus hominis, Huh-7", "in_short": "as §3"}, "Hepatitis C virus [5]": {"test_system": "Hepatitis C virus", "assay": "Antiviral activity against Hepatitis C virus genotype 1b Con 1 infected in human HuH7 cells at 2.5 nM after 72 hrs by luciferase assay in presence of 240 nM sofobuvir", "assay_type": "functional, Hepacivirus hominis, Huh-7", "in_short": "as §2"}, "Hepatitis C virus [6]": {"test_system": "Hepatitis C virus", "assay": "Antiviral activity against Hepatitis C virus genotype 1b Con 1 infected in human HuH7 cells at 10 nM after 72 hrs by luciferase assay in presence of 7.5 uM clemizole", "assay_type": "functional, Hepacivirus hominis, Huh-7", "in_short": "as §2"}, "Hepatitis C virus [7]": {"test_system": "Hepatitis C virus", "assay": "Antiviral activity against Hepatitis C virus genotype 1b Con 1 infected in human HuH7 cells at 40 nM after 72 hrs by luciferase assay in presence of 12 nM simeprevir", "assay_type": "functional, Hepacivirus hominis, Huh-7", "in_short": "as §3"}, "Hepatitis C virus [8]": {"test_system": "Hepatitis C virus", "assay": "Antiviral activity against Hepatitis C virus genotype 1b Con 1 infected in human HuH7 cells at 80 nM after 72 hrs by luciferase assay in presence of 10 uM clemizole", "assay_type": "functional, Hepacivirus hominis, Huh-7", "in_short": "as §3"}, "Hepatitis C virus [9]": {"test_system": "Hepatitis C virus", "assay": "Antiviral activity against Hepatitis C virus genotype 1b Con 1 infected in human HuH7 cells at 20 nM after 72 hrs by luciferase assay in presence of 30 nM sofobuvir", "assay_type": "functional, Hepacivirus hominis, Huh-7", "in_short": "as §3"}, "Hepatitis C virus [10]": {"test_system": "Hepatitis C virus", "assay": "Antiviral activity against Hepatitis C virus genotype 1b Con 1 infected in human HuH7 cells at 80 nM after 72 hrs by luciferase assay in presence of 12.5 uM clemizole", "assay_type": "functional, Hepacivirus hominis, Huh-7", "in_short": "as §3"}, "Hepatitis C virus [11]": {"test_system": "Hepatitis C virus", "assay": "Antiviral activity against Hepatitis C virus genotype 1b Con 1 infected in human HuH7 cells at 2.5 nM after 72 hrs by luciferase assay in presence of 6 nM simeprevir", "assay_type": "functional, Hepacivirus hominis, Huh-7", "in_short": "as §2"}, "Hepatitis C virus [12]": {"test_system": "Hepatitis C virus", "assay": "Antiviral activity against Hepatitis C virus genotype 1b Con 1 infected in human HuH7 cells at 10 nM after 72 hrs by luciferase assay in presence of 120 nM sofobuvir", "assay_type": "functional, Hepacivirus hominis, Huh-7", "in_short": "as §2"}, "Hepatitis C virus [13]": {"test_system": "Hepatitis C virus", "assay": "Antiviral activity against Hepatitis C virus genotype 1b Con 1 infected in human HuH7 cells at 160 nM after 72 hrs by luciferase assay in presence of 0.04 nM daclatasvir", "assay_type": "functional, Hepacivirus hominis, Huh-7", "in_short": "as §2"}, "Hepatitis C virus [14]": {"test_system": "Hepatitis C virus", "assay": "Antiviral activity against Hepatitis C virus genotype 1b Con 1 infected in human HuH7 cells at 2.5 nM after 72 hrs by luciferase assay in presence of 0.16 nM daclatasvir", "assay_type": "functional, Hepacivirus hominis, Huh-7", "in_short": "as §2"}, "Hepatitis C virus [15]": {"test_system": "Hepatitis C virus", "assay": "Antiviral activity against Hepatitis C virus genotype 1b Con 1 infected in human HuH7 cells at 160 nM after 72 hrs by luciferase assay in presence of 17.5 uM clemizole", "assay_type": "functional, Hepacivirus hominis, Huh-7", "in_short": "as §2"}, "Hepatitis C virus [16]": {"test_system": "Hepatitis C virus", "assay": "Antiviral activity against Hepatitis C virus genotype 1b Con 1 infected in human HuH7 cells at 40 nM after 72 hrs by luciferase assay in presence of 0.08 nM daclatasvir", "assay_type": "functional, Hepacivirus hominis, Huh-7", "in_short": "as §3"}, "Hepatitis C virus [17]": {"test_system": "Hepatitis C virus", "assay": "Antiviral activity against Hepatitis C virus genotype 1b Con 1 infected in human HuH7 cells at 10 nM after 72 hrs by luciferase assay in presence of 30 nM sofobuvir", "assay_type": "functional, Hepacivirus hominis, Huh-7", "in_short": "as §2"}, "Hepatitis C virus [18]": {"test_system": "Hepatitis C virus", "assay": "Antiviral activity against Hepatitis C virus genotype 1b Con 1 infected in human HuH7 cells at 20 nM after 72 hrs by luciferase assay in presence of 7.5 uM clemizole", "assay_type": "functional, Hepacivirus hominis, Huh-7", "in_short": "as §3"}, "Hepatitis C virus [19]": {"test_system": "Hepatitis C virus", "assay": "Antiviral activity against Hepatitis C virus genotype 1b Con 1 infected in human HuH7 cells at 2.5 nM after 72 hrs by luciferase assay in presence of 20 uM clemizole", "assay_type": "functional, Hepacivirus hominis, Huh-7", "in_short": "as §2"}, "Hepatitis C virus [20]": {"test_system": "Hepatitis C virus", "assay": "Antiviral activity against Hepatitis C virus genotype 1b harboring H3R NS4B mutation transfected in human HuH7 cells after 72 hrs by luciferase assay", "assay_type": "functional, cell-based, Hepacivirus hominis", "settings": "Huh-7, 72 h", "in_short": "as §1"}, "Hepatitis C virus [21]": {"test_system": "Hepatitis C virus", "assay": "Antiviral activity against Hepatitis C virus genotype 1b Con1 infected in human HuH7 cells after 72 hrs by luciferase assay", "assay_type": "functional, cell-based, Hepacivirus hominis", "settings": "genotype 1b Con 1, Huh-7, 72 h", "in_short": "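Huh-7 cells stably carrying a genotype 1b Con1 bicistronic luciferase replicon, seeded at 8000 cells/well. Compounds were added at 0.5% DMSO final and incubated at 37°C for 72 h. Read-out was Bright-Glo luciferase, with cell proliferation measured by CellTiter-Fluor. EC50 is the mean of at least two independent runs. Some values are given as percent inhibition at 10 µM.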"}, "Hepatitis C virus [22]": {"test_system": "Hepatitis C virus", "assay": "Antiviral activity against Hepatitis C virus genotype 1b Con 1 infected in human HuH7 cells at 160 nM after 72 hrs by luciferase assay in presence of 12 nM simeprevir", "assay_type": "functional, Hepacivirus hominis, Huh-7", "in_short": "as §2"}, "Hepatitis C virus [23]": {"test_system": "Hepatitis C virus", "assay": "Antiviral activity against Hepatitis C virus genotype 1b harboring S282T NS5B (active site) mutation transfected in human HuH7 cells after 72 hrs by luciferase assay", "assay_type": "functional, cell-based, Hepacivirus hominis", "settings": "Huh-7, 72 h", "in_short": "as §1"}, "Hepatitis C virus [24]": {"test_system": "Hepatitis C virus", "assay": "Antiviral activity against Hepatitis C virus genotype 1b Con 1 infected in human HuH7 cells at 5 nM after 72 hrs by luciferase assay in presence of 240 nM sofobuvir", "assay_type": "functional, Hepacivirus hominis, Huh-7", "in_short": "as §3"}, "Hepatitis C virus [25]": {"test_system": "Hepatitis C virus", "assay": "Antiviral activity against Hepatitis C virus genotype 1b harboring Q26R mutation transfected in human HuH7 cells after 72 hrs by luciferase assay", "assay_type": "functional, cell-based, Hepacivirus hominis", "settings": "Huh-7, 72 h", "in_short": "as §1"}, "Hepatitis C virus [26]": {"test_system": "Hepatitis C virus", "assay": "Antiviral activity against Hepatitis C virus genotype 1b Con 1 infected in human HuH7 cells at 2.5 nM after 72 hrs by luciferase assay in presence of 0.02 nM daclatasvir", "assay_type": "functional, Hepacivirus hominis, Huh-7", "in_short": "as §2"}, "Hepatitis C virus [27]": {"test_system": "Hepatitis C virus", "assay": "Antiviral activity against Hepatitis C virus genotype 1b Con 1 infected in human HuH7 cells at 40 nM after 72 hrs by luciferase assay in presence of 20 uM clemizole", "assay_type": "functional, Hepacivirus hominis, Huh-7", "in_short": "as §3"}, "Hepatitis C virus [28]": {"test_system": "Hepatitis C virus", "assay": "Antiviral activity against Hepatitis C virus genotype 1b Con 1 infected in human HuH7 cells at 5 nM after 72 hrs by luciferase assay in presence of 3 nM simeprevir", "assay_type": "functional, Hepacivirus hominis, Huh-7", "in_short": "as §3"}},
  "data": [
    {"smiles": "O=C(c1nc2scc(C3CC3)n2c1Cl)N1CCN(C2CCCC2)C(=O)C1", "values": [
      {"measurement": "EC50", "setting": "Hepatitis C virus [1]", "value": 14, "unit": "nM"},
      {"measurement": "CI", "setting": "Hepatitis C virus [2]", "value": 1.84},
      {"measurement": "CI", "setting": "Hepatitis C virus [3]", "value": 0.43},
      {"measurement": "CI", "setting": "Hepatitis C virus [4]", "value": 0.73},
      {"measurement": "CI", "setting": "Hepatitis C virus [5]", "value": 0.83},
      {"measurement": "CI", "setting": "Hepatitis C virus [6]", "value": 0.54},
      {"measurement": "CI", "setting": "Hepatitis C virus [7]", "value": 0.62},
      {"measurement": "CI", "setting": "Hepatitis C virus [8]", "value": 0.82},
      {"measurement": "CI", "setting": "Hepatitis C virus [9]", "value": 0.83},
      {"measurement": "CI", "setting": "Hepatitis C virus [10]", "value": 0.95},
      {"measurement": "CI", "setting": "Hepatitis C virus [11]", "value": 0.59},
      {"measurement": "CI", "setting": "Hepatitis C virus [12]", "value": 0.7},
      {"measurement": "CI", "setting": "Hepatitis C virus [13]", "value": 0.42},
      {"measurement": "CI", "setting": "Hepatitis C virus [14]", "value": 0.98},
      {"measurement": "CI", "setting": "Hepatitis C virus [15]", "value": 1.74},
      {"measurement": "CI", "setting": "Hepatitis C virus [16]", "value": 0.53},
      {"measurement": "CI", "setting": "Hepatitis C virus [17]", "value": 0.69},
      {"measurement": "CI", "setting": "Hepatitis C virus [18]", "value": 0.56},
      {"measurement": "CI", "setting": "Hepatitis C virus [19]", "value": 1.45},
      {"measurement": "EC50", "setting": "Hepatitis C virus [20]", "value": 1100, "unit": "nM"},
      {"measurement": "EC50", "setting": "Hepatitis C virus [21]", "value": 16, "unit": "nM"},
      {"measurement": "CI", "setting": "Hepatitis C virus [22]", "value": 0.47},
      {"measurement": "EC50", "setting": "Hepatitis C virus [23]", "value": 15, "unit": "nM"},
      {"measurement": "CI", "setting": "Hepatitis C virus [24]", "value": 0.74},
      {"measurement": "EC50", "setting": "Hepatitis C virus [25]", "value": 350, "unit": "nM"},
      {"measurement": "CI", "setting": "Hepatitis C virus [26]", "value": 1.2},
      {"measurement": "CI", "setting": "Hepatitis C virus [27]", "value": 1.2},
      {"measurement": "CI", "setting": "Hepatitis C virus [28]", "value": 1.22}
    ]}
  ]
}
